Positions count from the first letter of the chain named. Values belong to the molecule of their own block, whether it stands above or below them.
Experiments:
PME-1 [1] = target: T1, PME-1 (Homo sapiens, UniProt Q9Y570); conditions: read-out: PME-1 IC50; cited from earlier work
T1 sequence (Q9Y570 2-386 limits assumed): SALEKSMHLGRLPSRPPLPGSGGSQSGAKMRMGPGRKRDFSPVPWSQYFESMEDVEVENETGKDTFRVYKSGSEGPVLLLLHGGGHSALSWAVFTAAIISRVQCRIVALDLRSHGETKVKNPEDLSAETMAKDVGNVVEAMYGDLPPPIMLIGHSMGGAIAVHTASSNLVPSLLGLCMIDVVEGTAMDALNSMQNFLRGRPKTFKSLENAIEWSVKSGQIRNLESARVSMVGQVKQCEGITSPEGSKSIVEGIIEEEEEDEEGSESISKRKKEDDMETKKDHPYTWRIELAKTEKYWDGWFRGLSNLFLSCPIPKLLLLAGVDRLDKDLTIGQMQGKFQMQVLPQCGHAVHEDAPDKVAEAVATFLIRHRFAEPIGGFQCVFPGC

[2] = test system: demethylated form of PP2A; experiment: PP2A methylation state in untransfected HEK 293T cells; assay type: cell-based, human; conditions: 1 hour, basal PME-1
Method in brief: (§1)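 Compound or DMSO added to the medium of HEK 293T cells at 37 °C. Total sonicated cell extract diluted to 2 mg/mL in PBS, run on reducing 10% SDS-PAGE, and immunoblotted with demethylated-specific (4b7), methylated-specific (2A10) and total PP2A antibodies plus α-tubulin. Bands quantified by fluorescence imaging. Mean ± SEM, n = 3; compared with DMSO-treated cells.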

[3] = test system: other SHs in human cell lysates; experiment: Gel-based competitive ABPP, other SHs in human cell proteomes/lysates; assay type: biochemical; conditions: human cell proteomes
PME-1 [4] = target: T2, PME-1 (Mus musculus, UniProt Q8BVQ5); experiment: Gel-based competitive ABPP with FP-Rh, PME-1 in mouse brain soluble proteome; assay type: biochemical
T2 sequence (Q8BVQ5 1-386): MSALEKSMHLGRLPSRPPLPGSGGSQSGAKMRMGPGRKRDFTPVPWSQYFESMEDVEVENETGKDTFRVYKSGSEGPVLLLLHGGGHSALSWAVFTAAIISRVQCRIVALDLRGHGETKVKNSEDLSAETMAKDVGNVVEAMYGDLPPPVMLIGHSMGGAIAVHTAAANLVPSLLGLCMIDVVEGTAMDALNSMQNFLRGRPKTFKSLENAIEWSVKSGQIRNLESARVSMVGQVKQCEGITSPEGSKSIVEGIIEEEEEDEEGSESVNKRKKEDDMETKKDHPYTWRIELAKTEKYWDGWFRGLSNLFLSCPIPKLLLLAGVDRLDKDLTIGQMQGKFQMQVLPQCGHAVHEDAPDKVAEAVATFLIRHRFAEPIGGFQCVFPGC
Method in brief: (§2)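 Soluble proteomes diluted to 1 mg/mL in PBS (pH 7.5) and preincubated with compound or DMSO for 30 min at 25 °C. FP-rhodamine then added (2 μM final) for 45 min. Reactions quenched with reducing SDS loading buffer, separated by 10% SDS-PAGE, and serine hydrolase activity read by in-gel fluorescence scanning.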

other SHs [5] = assay type: biochemical, mouse; conditions: Off-targets are defined as SHs with >50% inhibition at 50 μM; Table 1 series
Method in brief: as §2

PME-1 [6] = target: T1, PME-1; experiment: PME-1 IC50 by gel-based competitive ABPP in soluble proteomes; assay type: biochemical; conditions: Table 2 series
PP2A methylation state = PP2A methylation state in HEK 293T cells stably overexpressing PME-1; assay type: cell-based, human; conditions: 20 μM, 1 h
Method in brief: as §1

other SHs [7] = experiment: In situ gel-based competitive ABPP, other SHs in HEK 293T cells; assay type: cell-based, human; conditions: up to 100 μM compound, 1 h
Method in brief: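 HEK 293T cells treated in culture with a concentration range of compound or DMSO for 1 h at 37 °C, then harvested and sonicated in PBS (pH 7.5). Soluble fraction (64,000g supernatant) diluted to 1 mg/mL and labelled with FP-rhodamine (2 μM, 45 min, 25 °C). Resolved by 10% SDS-PAGE and read by in-gel fluorescence scanning.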

PME-1 [8] = target: T3, PME-1 (Homo sapiens, UniProt Q9Y570); experiment: In situ competitive SILAC-ABPP; assay type: cell-based; conditions: HEK 293T cells, 20 μM, 1 h
T3 sequence (Q9Y570 1-386): T2 sequence (Q8BVQ5 1-386) with T42S, G114S, S123P, V150I, A167S, A168S, V268I, N269S

Purified wild-type PME-1 = target: T4, Purified wild-type PME-1 (Homo sapiens, UniProt Q9Y570); experiment: Reversibility of PME-1 inhibition; assay type: biochemical; conditions: PME-1 500 nM, compound 50 μM
T4 sequence (Q9Y570 1-386): T2 sequence (Q8BVQ5 1-386) with T42S, G114S, S123P, V150I, A167S, A168S, V268I, N269S

[9] = test system: 35 other SHs detected in HEK 293T cells; experiment: In situ competitive SILAC-ABPP; assay type: cell-based, human; conditions: 20 μM, 1 h
Method in brief: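 HEK 293T cells SILAC-labelled with light or heavy Lys/Arg. Light cells given compound and heavy cells DMSO, 1 h at 37 °C. Soluble and membrane proteomes (0.5 mg each) mixed 1:1 and labelled with FP-biotin (5 μM, 1 h, 25 °C). Streptavidin enrichment, on-bead trypsin digestion, then MudPIT LC-MS/MS. Light/heavy ratios taken for SHs with ≥2 quantifiable peptides, normalised to a DMSO/DMSO control.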

[10] = test system: CA-Rh or SE-Rh-labeled proteins; experiment: CA-Rh / SE-Rh probe labeling of soluble proteomes from treated HEK 293T cells; assay type: cell-based, human; conditions: 100 μM, relative to DMSO-treated samples
Method in brief: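 Compound or DMSO added to the culture medium of HEK 293T cells at 37 °C. Cells washed, scraped, pelleted, and sonicated in ice-cold PBS (pH 7.5). Soluble fraction isolated at 64,000g for 45 min at 4 °C and diluted to 1 mg/mL. Labelled with CA-rhodamine or SE-rhodamine (5 μM, 1 h, 25 °C), resolved by reducing 10% SDS-PAGE, and scanned for in-gel fluorescence.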

SMILES: COC(=O)N1C(=O)[C@](c2ccccc2)(C2CCCC2)N1C(=O)OC (stereo in doubt) [Cmpd 1, reference compound]
- IC50 (PME-1 [1]): ~0.01 µM
- Effect on the demethylated form of PP2A ([2]; 500 nM): decreased the demethylated form of PP2A

SMILES: CS(=O)(=O)/C(C#N)=C/c1cccn1S(=O)(=O)c1ccccc1 [Cmpd 2]
- Cross-reactivity with additional SHs [3]: acyl-peptide hydrolase (APEH) and an unidentified 30 kDa SH

SMILES: CS(=O)(=O)/C(C#N)=C/c1ccc[nH]1 [Cmpd 7, (E)-2-(methylsulfonyl)-3-(1H-pyrrol-2-yl)acrylonitrile]
- PME-1 activity (in words) (PME-1 [4]): inactive

SMILES: CS(=O)(=O)/C(C#N)=C/c1ccc([N+](=O)[O-])cc1 [Cmpd 9, (E)-2-(methylsulfonyl)-3-(4-nitrophenyl)acrylonitrile]
- PME-1 activity (in words) (PME-1 [4]): inactive

SMILES: CS(=O)(=O)/C(C#N)=C/c1cccn1S(=O)(=O)c1c(F)c(F)c(F)c(F)c1F [Cmpd 22, (E)-2-(methylsulfonyl)-3-(1-((perfluorophenyl)sulfonyl)-1H-pyrrol-2-yl)acrylonitrile]
- PME-1 activity (in words) (PME-1 [6]): no activity

SMILES: N#C/C(=C\c1cccn1S(=O)(=O)c1cccc(C#N)c1)S(=O)(=O)c1ccc(F)cc1 [Cmpd 27, (E)-3-(2-(2-cyano-2-(4-fluorophenylsulfonyl)vinyl)-1H-pyrrol-1-ylsulfonyl)benzonitrile]
- Effect on the methylated form of PP2A (PP2A methylation state): significantly increased

SMILES: N#C/C(=C\c1cccn1S(=O)(=O)c1cccc([N+](=O)[O-])c1)S(=O)(=O)c1ccc(F)cc1 [Cmpd 28, (E)-2-(4-fluorophenylsulfonyl)-3-(1-(3-nitrophenylsulfonyl)-1H-pyrrol-2-yl)acrylonitrile]
- Cross-reactivity with other SHs in situ (other SHs [7]): without any observed cross-reactivity
- in situ inhibition of PME-1 (SILAC-ABPP) (PME-1 [8]): complete in situ inhibition
- Effect on the methylated form of PP2A (PP2A methylation state): significantly increased
- Recovery of enzyme activity after gel filtration (Purified wild-type PME-1): not observed
- Activity against other SHs (SILAC-ABPP) [9]: no activity
- Effect on the demethylated form of PP2A ([2]; 20 μM): decreased the demethylated form of PP2A
- Change of intensity of CA-Rh or SE-Rh-labeled proteins [10]: did not alter the intensity

More lines, main results first:

- PME-1 activity (in words) (PME-1 [4]): inactive
SMILES: CS(=O)(=O)C(C#N)Cc1cccn1S(=O)(=O)c1ccccc1 (centres unmarked) [Cmpd 3, 2-(methylsulfonyl)-3-(1-(phenylsulfonyl)-1H-pyrrol-2-yl)propanenitrile]

- PME-1 activity (in words) (PME-1 [4]): inactive
SMILES: CS(=O)(=O)/C(=C/c1cccn1S(=O)(=O)c1ccccc1)CN [Cmpd 4, (E)-2-(methylsulfonyl)-3-(1-(phenylsulfonyl)-1H-pyrrol-2-yl)prop-2-en-1-amine]

- PME-1 activity (in words) (PME-1 [4]): inactive
SMILES: CS(=O)(=O)/C(C#N)=C/c1ccccc1 [Cmpd 8, (E)-2-(methylsulfonyl)-3-phenylacrylonitrile]

- PME-1 activity (in words) (PME-1 [4]): did not inhibit PME-1
SMILES: CS(=O)(=O)C(=Cc1cccn1S(=O)(=O)c1ccccc1)S(C)(=O)=O [Cmpd 16, 2-(2,2-bis(methylsulfonyl)vinyl)-1-(phenylsulfonyl)-1H-pyrrole]

- PME-1 activity (in words) (PME-1 [4]): two-fold less potent
SMILES: N#CC(C#N)=Cc1cccn1S(=O)(=O)c1ccccc1 [Cmpd 17, 2-((1-(phenylsulfonyl)-1H-pyrrol-2-yl)methylene)malononitrile]
- Off-targets (other SHs [5]): increased activity against a 40 kDa SH

Source: article PMC3144155 (Journal of medicinal chemistry, 2011)
